The test system of data set [1] is Nucleic Acid. Put plainly: Binding affinity to calf thymus DNA assessed as binding constant by spectrofluorimetry based McGhee von Hippel method. The class given is nucleic-acid assay. Particulars: Bos taurus. The method, boiled down:
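Fluorescence titration used compound at 26.7 µM in 0.01 M Tris buffer (pH 7.4, 24 °C). ctDNA was added stepwise from 0 to 32 µM bp at 2 µM intervals until spectra stopped changing. Excitation was 384 nm and emission was read at 410–470 nm. Binding constant K was derived by the McGhee–von Hippel method from Scatchard plot data.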

The test system of data set [2] is HL-60. Put plainly: Cytotoxicity against human HL60 cells after 72 hrs using trypan blue exclusion staining by DCC method. In kind it is functional, cell-based. The conditions noted are these: HL-60, 72 h. The gist of the method:
(§1)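 For trypan blue dye-exclusion direct cell counting, HL-60 cells were seeded at 1 × 10⁵ cells/mL. Compound at 0–10 µM, or 1% DMSO control, was added after 24 h. Viable counts were taken after 24, 48 and 72 h. IC50 (50% inhibition of viability) came from growth curves, as mean ± S.D., n = 3.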

In data set [3] the test system is HL-60. Briefly: Induction of necrosis in human HL60 cells assessed as cell shrinking at 5 uM after 24 hrs by propidium iodide staining based fluorescence microscopy. The class given is functional.
Data set [4] deals with HL-60. Put plainly: Cytotoxicity against BSO pretreated human HL60 cells assessed as cell viability at 1.5 uM treated 6 hrs after BSO addition measured after 48 hrs by trypan blue exclusion assay. The class given is functional, cell-based. The method, boiled down: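 HL-60 cells were pretreated 6 h with L-buthionine-sulfoximine (10 µM), then exposed to 1.5, 3.0 or 1.0 µM compound for 48 h. Viable cells were counted by trypan blue staining and expressed as percentage of all cells.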

Data set [5] relates to HL-60. Briefly: Decrease in intracellular glutathione level in human HL60 cells at 2 uM after 24 hrs by spectrophotometric analysis. The class given is functional, cell-based.
Data set [6] relates to HL-60. Briefly: Decrease in intracellular glutathione level in human HL60 cells at 2 uM after 2 hrs by spectrophotometric analysis. The class given is functional, cell-based.
Data set [7] has as its system A2780. Briefly: Drug uptake in human A2780 cells at 5 uM after 4 hrs by Hoechst staining based fluorescence microscopy. In kind it is ADME, cell-based. The conditions noted are these: a2780, 4 h.
Data set [8] concerns HL-60. Briefly: Drug uptake in human HL60 cells at 5 uM after 4 hrs by Hoechst staining based fluorescence microscopy. The class given is ADME, cell-based. Particulars: hl-60, 4 h. The gist of the method: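 HL-60 cells were exposed to 5 µM for 4 h at 37 °C, 5% CO₂, then washed in PBS. Intrinsic blue fluorescence was viewed by optical and fluorescence microscopy. Untreated control cells were stained with Hoechst 33342 (10 µM, 10 min).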

The test system of data set [9] is A2780. Briefly: Cytotoxicity against human A2780 cells after 72 hrs by MTT assay. The conditions noted are these: A2780, 72 h. In kind it is functional, cell-based. The gist of the method: (§2)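 HL-60, L1210 and A2780 cells were grown in RPMI 1640 with 10% FBS, penicillin and streptomycin at 37 °C, 5% CO₂; HL-60 and A2780 medium also had 2 mM glutamine. Cells were exposed to 0–30 µM for 48 or 72 h. Viability was read by MTT microculture tetrazolium assay and IC50 was determined.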

In data set [10] the test system is HL-60. Briefly: Cytotoxicity against human HL60 cells after 48 hrs using trypan blue exclusion staining by DCC method. The class given is functional, cell-based. The conditions noted are these: HL-60, 48 h. The method, boiled down:
as §1

In data set [11] the test system is A2780. Put plainly: Cytotoxicity against human A2780 cells after 48 hrs by MTT assay. In kind it is functional, cell-based. Particulars: A2780, 48 h. The method, boiled down:
as §2

The subject of data set [12] is L1210. Briefly: Cytotoxicity against mouse L1210 cells after 72 hrs by MTT assay. In kind it is functional, cell-based. Particulars: L1210, 72 h. The method, boiled down: as §2
A general note: Formazan colour is commonly taken as a measure of viable cells.

In data set [13] the test system is L1210. Put plainly: Cytotoxicity against mouse L1210 cells after 48 hrs by MTT assay. The class given is functional, cell-based. Particulars: L1210, 48 h. The method, boiled down: as §2
In data set [14] the test system is HL-60. Briefly: Cytotoxicity against human HL60 cells after 48 hrs by MTT assay. In kind it is functional, cell-based. The conditions noted are these: HL-60, 48 h. The gist of the method: as §2
Data set [15] concerns HL-60. Put plainly: Cytotoxicity against human HL60 cells after 72 hrs by MTT assay. The class given is functional, cell-based. The conditions noted are these: HL-60, 72 h. The gist of the method:
as §2

In data set [16] the test system is Nucleic Acid. Briefly: Ratio of acridine orange K to compound K for calf thymus DNA by spectrofluorimetry based McGhee von Hippel method. In kind it is nucleic-acid assay. The conditions noted are these: Bos taurus.
Data set [17] deals with Nucleic Acid. Briefly: Ratio of daunomycin K to compound K for calf thymus DNA by spectrofluorimetry based McGhee von Hippel method. In kind it is nucleic-acid assay. The conditions noted are these: Bos taurus.
The test system of data set [18] is Nucleic Acid. Briefly: Ratio of proflavine K to compound K for calf thymus DNA by spectrofluorimetry based McGhee von Hippel method. The class given is nucleic-acid assay. Particulars: Bos taurus.
For data set [19], the system named is Nucleic Acid. Put plainly: Binding affinity to calf thymus DNA assessed as melting temperature at 5 uM at pH 7.1 by thermal denaturation assay. Particulars: Bos taurus. The class given is nucleic-acid assay.
The subject of data set [20] is Nucleic Acid. Briefly: Binding affinity to calf thymus DNA assessed as hypochromicity at 25 uM by UV-visible spectrophotometry. In kind it is nucleic-acid assay. The conditions noted are these: Bos taurus. The gist of the method: (§3)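 Absorption spectra were taken in 0.01 M Tris buffer, pH 7.4. Compounds were diluted from DMSO stock to a final 25 µM. Sonicated calf thymus DNA in TE buffer was added at 0–30 µM bp, with concentration set by A260. Shift of λmax (free vs bound) and % hypochromicity were recorded.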

Data set [21] deals with Nucleic Acid. Briefly: Binding affinity to calf thymus DNA assessed as bathochromic shift at 25 uM by UV-visible spectrophotometry. Particulars: Bos taurus. The class given is nucleic-acid assay. The gist of the method: as §3

The term IC50 denotes the concentration that gives 50% inhibition. A high value points to weaker potency. A word on the Tm: it is the temperature at the midpoint of the melting transition.

Active and inactive are the calls of the source. The rule behind the calls is not given here.

As for `CN(C)c1ccc2cc3ccc(N(C)C)cc3nc2c1`, the K in data set [1] was 3.19 ×10⁵ /M.

For the molecule `COc1cccc2c1C(=O)c1c(O)c3c(c(O)c1C2=O)C[C@@](O)(C(C)=O)C[C@@H]3O[C@H]1C[C@H](N)[C@H](O)[C@H](C)O1`, the K in data set [1] came out at 7.09 ×10⁵ /M.

As to `CCC(C)N1C(=O)/C(=C/C(=O)OC)S/C1=N\c1c2ccccc2nc2ccccc12` (stereo not drawn), the IC50 in [2] was found to be 1.7 µM; in data set [9] it was 12.6 µM; in data set [10], 2 µM; in [11], 20.8 µM; in [12], 7.5 µM; in data set [13], 3.3 µM. For the same molecule, the 50% inhibitory concentration (IC50) in [14] turned out to be 3.4 µM; in data set [15] it was 2.1 µM. Besides, the outcome in [3], in data set [4], in data set [5], in [6] and in data set [21] was Active. Further, the Drug uptake entry in [7] and in data set [8] was “Active” each time. Further, the Ratio in data set [16], in [17] and in data set [18] was 10 throughout. Besides, the K in data set [1] was determined as 2.21 ×10⁶ /M. In addition, in data set [19], the Tm is 75 °C. Besides, the Activity in data set [20] was 26.3%.

Source of the values: ChEMBL document CHEMBL2203053, “DNA binding acridine-thiazolidinone agents affecting intracellular glutathione” (Bioorg Med Chem, 2012).
